Data taken from ChEMBL document CHEMBL3272071, “Chemistry and biological activities of N,N-dimethylaminoethyl acrylate, a choline acetyltransferase inhibitor” (J Med Chem, 1976).
Activity calls are given as the source filed them. No cut-off for these calls is given here.

What was measured:
[1] = target: T1, Choline O-acetyltransferase (Rattus norvegicus, UniProt P32738); assay: Inhibition of Holtzman rat brain choline acetyltransferase using [1-14C-acetyl]-CoA as substrate at 1 mM incubated 20 mins prior to substrate addition measured after 30 mins by liquid scintillation counting analysis; settings: read-out: I50
T1 sequence (P32738 whole entry): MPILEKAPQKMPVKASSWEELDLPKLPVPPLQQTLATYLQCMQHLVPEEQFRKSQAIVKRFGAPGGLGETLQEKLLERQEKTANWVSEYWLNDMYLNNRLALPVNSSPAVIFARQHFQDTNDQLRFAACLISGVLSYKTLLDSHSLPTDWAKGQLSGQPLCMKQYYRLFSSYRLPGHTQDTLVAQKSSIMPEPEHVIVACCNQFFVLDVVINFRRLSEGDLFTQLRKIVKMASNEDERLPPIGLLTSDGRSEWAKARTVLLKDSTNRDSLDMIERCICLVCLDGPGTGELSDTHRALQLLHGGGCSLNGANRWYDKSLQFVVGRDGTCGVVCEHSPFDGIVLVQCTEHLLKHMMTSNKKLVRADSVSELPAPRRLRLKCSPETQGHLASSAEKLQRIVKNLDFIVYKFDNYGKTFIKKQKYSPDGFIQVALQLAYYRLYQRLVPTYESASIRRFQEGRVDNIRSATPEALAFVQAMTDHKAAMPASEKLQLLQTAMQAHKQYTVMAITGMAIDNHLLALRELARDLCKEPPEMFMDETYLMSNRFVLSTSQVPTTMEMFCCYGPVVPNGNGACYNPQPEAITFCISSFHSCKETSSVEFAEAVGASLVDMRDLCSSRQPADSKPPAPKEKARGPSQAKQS

[2] = Stability of the compound assessed as autohydrolysis at 5 X 10^-3 M at pH 7.4; assay type: physicochemical; settings: buffer, pH 7.4, 5000 µM
Procedure, shortened: (§1)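 Autohydrolysis run at 25°C for 20 min in barbital buffer (1.5 mM sodium barbital, 0.3 mM KH2PO4, 150 mM NaCl), pH adjusted to give 7.3-7.6. Compound at 5.0 mM final, no enzyme. pH change tracked against an acrylic acid titration standard curve. Mean ± SEM, three experiments.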

Acetylcholinesterase = Acetylcholinesterase (Homo sapiens, UniProt P22303); assay: Stability of the compound assessed as acetylcholinesterase (unknown origin)-mediated hydrolysis at 5 X 10^-3 M; assay type: ADME; settings: 5000 µM
Procedure, shortened: (§2)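 Enzymatic hydrolysis at 5 mM compound in barbital buffer at 25°C for 20 min, pH 7.3-7.6. AChE at 0.083 U/ml or BuChE at 0.017 U/ml. Ester cleavage followed as pH change calibrated against acrylic acid. Mean ± SEM of three experiments.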

Cholinesterase = Cholinesterase (Homo sapiens, UniProt P06276); assay: Stability of the compound assessed as butyrylcholine esterase (unknown origin)-mediated hydrolysis at 5 X 10^-3 M; assay type: ADME; settings: 5000 µM; procedure, shortened: as §2
[3] = target: T2, Choline O-acetyltransferase (Rattus norvegicus) (UniProt P32738); assay: Reversible inhibition of Holtzman rat brain choline acetyltransferase using [1-14C-acetyl]-CoA as substrate at 5 X 10^-4 M incubated 20 mins prior to substrate addition measured after 30 mins by liquid scintillation counting analysis
T2 sequence (whole entry): T1 sequence (P32738 whole entry)
Procedure, shortened: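 Reversibility test at 5 × 10^-4 M inhibitor with enzyme varied from 10 to 30 mg acetone powder per ml. Rat brain extract preincubated 20 min at 37°C, then [14C]acetyl-CoA radioassay for 30 min with scintillation counting. Mean of three experiments ± SEM.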

[4] = Dissociation constant, pKa of the compound; assay type: physicochemical
Lithobates pipiens [5] = assay: Inhibition of choline acetyltransferase in frog sciatic nerve-gastrocnemius muscle assessed as blockade of electrically stimulated muscle contraction at 10^-3 M incubated for 3 hrs followed by compound washout; assay type: tissue-based
Procedure, shortened: (§3)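 Rana pipiens sciatic nerve-gastrocnemius (20-25 g frogs) in frog Ringer, 25°C, 95% O2/5% CO2. Nerve stimulated at 7 V, 0.5 ms, 250 Hz for 0.1 s every 10 s. Isometric contractions recorded, with washout after 10^-3 M exposure. ED50 with 95% confidence limits by Litchfield-Wilcoxon, N=16.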

[6] = target: T1, Choline O-acetyltransferase; assay: Inhibition of Holtzman rat brain choline acetyltransferase using [1-14C-acetyl]-CoA as substrate incubated 20 mins prior to substrate addition measured after 30 mins by liquid scintillation counting analysis; settings: read-out: I50
Procedure, shortened: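 ChAc extracted from Holtzman rat brain acetone powder in ice-cold pH 7.0 phosphate medium (NaCl, EDTA, cysteine, BSA), 9000 g supernatant. Extract preincubated with inhibitor 20 min at 37°C in pH 7.0 phosphate buffer with 150 mM NaCl, 0.05 mM neostigmine, 50 mM choline. Then [1-14C-acetyl]-CoA at 0.065 mM final, 30 min at 37°C. Acetylated product by sequential anion/cation exchange and scintillation counting.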

[7] = Stability in aqueous medium by NMR spectroscopy; assay type: physicochemical; settings: buffer
Procedure, shortened: (§4)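 NMR spectra taken in D2O every 3 min for 1 hr. pH stayed at 9.0 (±0.5) throughout.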

[8] = target: T2, Choline O-acetyltransferase (Rattus norvegicus); assay: Inhibition of Holtzman rat brain choline acetyltransferase using [1-14C-acetyl]-CoA as substrate at 1 mM incubated in un-buffered water for 24 hrs by liquid scintillation counting analysis
Procedure, shortened: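 Hydration product made by keeping compound in unbuffered water for 24 hr, then run at 1.0 mM in the standard rat brain ChAc radioassay: 20 min preincubation at 37°C, 0.065 mM [1-14C-acetyl]-CoA, 30 min, ion-exchange then scintillation counting.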

[9] = target: T2, Choline O-acetyltransferase (Rattus norvegicus); assay: Uncompetitive inhibition of Holtzman rat brain choline acetyltransferase using acetyl-CoA as substrate at 0.2 mM incubated 20 mins prior to substrate addition measured after 30 mins by LB plot using liquid scintillation counting analysis
[10] = Stability in Me2SO-d6 by NMR spectroscopy; assay type: physicochemical
Cavia porcellus = species: Cavia porcellus; assay: Inhibition of choline acetyltransferase in guinea pig ileum assessed as blockade of electrically stimulated muscle contraction after 3 hrs; assay type: tissue-based
Procedure, shortened: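 Guinea pig ileum on coaxial electrode in Tyrode solution, 37°C, 95% O2/5% CO2. Transmural stimulation: monophasic square pulses, 40 V supramaximal, 10 Hz, 0.5 ms, 1 s every 10 s. Contraction blockade gave ED50 with 95% confidence limits by Litchfield-Wilcoxon, N=20.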

[11] = Stability in D2O by NMR spectroscopy; assay type: physicochemical; procedure, shortened: as §4
[12] = Stability in chloroform-d by NMR spectroscopy; assay type: physicochemical
[13] = target: T2, Choline O-acetyltransferase (Rattus norvegicus); assay: Uncompetitive inhibition of Holtzman rat brain choline acetyltransferase using choline as substrate at 1 mM incubated 20 mins prior to substrate addition measured after 30 mins by LB plot using liquid scintillation counting analysis
[14] = target: T2, Choline O-acetyltransferase (Rattus norvegicus); assay: Inhibition of Holtzman rat brain choline acetyltransferase using [1-14C-acetyl]-CoA as substrate at 1 mM treated with buffered solution at pH 7.4 for 3 to 60 mins prior to enzyme addition followed by 20 mins incubation prior to substrate addition […] by liquid scintillation counting analysis
[15] = Half life of the compound auto-hydrolysis at 5 X 10^-3 M at pH 7.4; assay type: physicochemical; settings: buffer; procedure, shortened: as §1
Lithobates pipiens [16] = assay: Inhibition of choline acetyltransferase in frog sciatic nerve-gastrocnemius muscle assessed as blockade of electrically stimulated muscle contraction after 3 hrs; assay type: tissue-based; procedure, shortened: as §3
[17] = Stability in D2O assessed every 4 mins for 1 hr by NMR spectroscopy; assay type: physicochemical

Acetylcholinesterase, sequence (P22303 whole entry): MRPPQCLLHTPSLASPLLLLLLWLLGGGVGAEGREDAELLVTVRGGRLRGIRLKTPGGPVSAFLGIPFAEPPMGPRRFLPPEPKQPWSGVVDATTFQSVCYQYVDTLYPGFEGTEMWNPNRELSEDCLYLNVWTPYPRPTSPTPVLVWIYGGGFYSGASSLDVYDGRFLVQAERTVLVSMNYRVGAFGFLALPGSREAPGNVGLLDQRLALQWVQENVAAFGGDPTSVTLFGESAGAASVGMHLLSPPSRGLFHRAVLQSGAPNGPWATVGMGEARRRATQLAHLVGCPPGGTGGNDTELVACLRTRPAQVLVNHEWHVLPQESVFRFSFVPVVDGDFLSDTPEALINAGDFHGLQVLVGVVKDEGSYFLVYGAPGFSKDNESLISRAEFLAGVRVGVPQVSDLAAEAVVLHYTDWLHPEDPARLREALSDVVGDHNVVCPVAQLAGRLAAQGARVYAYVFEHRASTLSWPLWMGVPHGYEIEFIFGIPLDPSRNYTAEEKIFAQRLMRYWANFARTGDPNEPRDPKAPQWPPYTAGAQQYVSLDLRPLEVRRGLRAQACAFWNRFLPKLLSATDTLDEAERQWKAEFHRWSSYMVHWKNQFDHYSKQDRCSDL
Cholinesterase, sequence (P06276 whole entry): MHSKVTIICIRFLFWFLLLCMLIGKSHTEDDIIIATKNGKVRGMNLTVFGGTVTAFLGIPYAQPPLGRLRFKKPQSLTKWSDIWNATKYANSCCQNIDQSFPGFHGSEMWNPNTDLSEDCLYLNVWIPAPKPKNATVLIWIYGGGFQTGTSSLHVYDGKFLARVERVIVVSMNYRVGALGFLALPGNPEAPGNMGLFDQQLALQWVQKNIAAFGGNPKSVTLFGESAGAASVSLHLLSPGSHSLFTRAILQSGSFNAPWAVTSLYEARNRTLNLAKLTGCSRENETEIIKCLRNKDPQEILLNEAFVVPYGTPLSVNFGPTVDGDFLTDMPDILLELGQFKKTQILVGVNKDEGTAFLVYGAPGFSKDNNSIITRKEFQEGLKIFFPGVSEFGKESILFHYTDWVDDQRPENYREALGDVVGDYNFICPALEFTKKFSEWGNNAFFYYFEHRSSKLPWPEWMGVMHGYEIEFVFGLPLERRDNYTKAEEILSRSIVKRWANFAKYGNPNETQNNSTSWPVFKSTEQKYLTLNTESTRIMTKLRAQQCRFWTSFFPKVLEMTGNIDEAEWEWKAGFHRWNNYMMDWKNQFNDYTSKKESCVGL

| IC50 [1] [µM] | Structure (SMILES) | Drug degradation [2] [×10⁻⁸ mol/min] | Drug degradation (Acetylcholinesterase) [×10⁻⁸ mol/min] | Drug degradation (Cholinesterase) [×10⁻⁸ mol/min] | inhibition [3] | pKa [4] | inhibition (Lithobates pipiens [5]) | IC50 [6] [µM] | Stability [7] | inhibition [8] | inhibition [9] | Stability [10] | ED50 (Cavia porcellus) [×10⁻⁴ M] | Stability [11] | Stability [12] | inhibition [13] | inhibition [14] | half-life at 5000 µM [15] [h] | ED50 (Lithobates pipiens [16]) [×10⁻⁴ M] | Stability [17] |
| --- | --- | --- | --- | --- | --- | --- | --- | --- | --- | --- | --- | --- | --- | --- | --- | --- | --- | --- | --- | --- |
| < 200 | C=CC(=O)O [ACRYLIC ACID] |  |  |  |  |  |  |  |  |  |  |  |  |  |  |  |  |  |  |  |
|  | CC(=O)OCC[N+](C)(C)C [ACETYLCHOLINE] | 1.75 | 1.46 | 6.57 |  |  |  |  |  |  |  |  |  |  |  |  |  |  |  |  |
|  | C=CC(=O)OCCN(C)C | 1.75 | 0.07 | 0.06 | Active | 8.6 | Active | 502 | Unstable | inactive | Active | Stable | 1.21 | Stable | Stable | Active | Active | 24 | 5.05 | Stable |
